“And” between values parts separate entries of the source, which are not always exact repeats. Identical values can stand only once.
How the values were obtained:
Canis familiaris [1] = experiment: Hemodynamic activity in anesthetized dog as percent change in blood pressure from baseline (123 mmHg) at 0.01 mg/kg administered intravenously; format: functional, Canis lupus familiaris; settings: route intravenous
Summary of the method: (§1)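 Acutely instrumented anesthetized dogs (n = 6), 30-min control period. Compound in 0.9% saline, or dilute HCl diluted with saline, at 0.1 mL/kg iv over 1 min. At least four ascending half-log doses, 10 min apart, one compound per animal. Recorded: LV dP/dtmax, heart rate, aortic pressure and forelimb resistance. Values are maximum response from control average ± SEM.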

Canis familiaris [2] = experiment: Cardiovascular activity in presence of beta-adrenoceptor blockade in dogs as percent change in heart rate from base line (121 bpm) at 0.01 mg/kg; format: functional, Canis lupus familiaris
Canis familiaris [3] = experiment: (§2) Percentage increase in left ventricular contractility in anesthetized dog; format: functional, Canis lupus familiaris, Heart left ventricle
Phosphodiesterase 3 = Phosphodiesterase 3 (Homo sapiens, UniProt Q14432+Q13370); experiment: Inhibition of phosphodiesterase 3 from human platelets at 1*10e-7-1*10e-4 M
Summary of the method: (§3)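 Fraction III cAMP-PDE from guinea pig heart or human platelets. Substrate [3H]cyclic AMP 1.0 μM at 30°C, with hydrolysis held to ≤10-20% and kept linear over 30 min. Compounds in DMSO, 2.5% final.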

Canis familiaris [4] = experiment: Hemodynamic activity in anesthetized dog as percent change in blood pressure from baseline (123 mmHg) at 0.1 mg/kg administered intravenously; format: functional, Canis lupus familiaris; settings: route intravenous; summary of the method: as §1
Canis familiaris [5] = experiment: Hemodynamic activity in anesthetized dog as percent change in fore limb resistance from baseline (2.77 mmHg/mL/min) at 0.003 mg/kg administered intravenously; format: functional, Canis lupus familiaris; settings: route intravenous; summary of the method: as §1
Canis familiaris [6] = species: Canis familiaris; experiment: Ratio of positive inotropic activity to peripheral Vasodilator activity in dogs; format: functional, Canis lupus familiaris
Summary of the method: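 Inotropic ED20 is the iv bolus dose giving a 20% rise in dP/dtmax in anesthetized dogs. Vasodilator ED20 is the bolus dose into the brachial cannula of a constant-flow perfused forelimb (pentobarbital 30 mg/kg iv then 3.0 mg/kg/h, heparinized) giving a 20% fall in perfusion pressure. Each ED20 was taken from its dose-response curve; the ratio is PI/PV.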

Canis familiaris [7] = experiment: Hemodynamic activity in anesthetized dog as percent change in fore limb resistance from baseline (2.77 mmHg/mL/min) at 0.03 mg/kg administered intravenously; format: functional, Canis lupus familiaris; settings: route intravenous; summary of the method: as §1
Canis familiaris [8] = experiment: Hemodynamic activity in anesthetized dog as percent change in heart rate from baseline (152 bpm) at 0.003 mg/kg administered intravenously; format: functional, Canis lupus familiaris; settings: route intravenous; summary of the method: as §1
Canis familiaris [9] = experiment: Hemodynamic activity in anesthetized dog as percent change in heart rate from baseline (152 bpm) at 0.03 mg/kg administered intravenously; format: functional, Canis lupus familiaris; settings: route intravenous; summary of the method: as §1
Canis familiaris [10] = experiment: Cardiovascular activity in presence of beta-adrenoceptor blockade in dogs as percent change in forelimb vascular resistance from base line (4.71 mmHg/mL/min) at 0.01 mg/kg before nadolol administration
Canis familiaris [11] = experiment: Hemodynamic activity in anesthetized dog as percent change in heart rate from baseline (152 bpm) at 0.001 mg/kg administered intravenously; format: functional, Canis lupus familiaris; settings: route intravenous; summary of the method: as §1
Homo sapiens [12] = species: Homo sapiens; experiment: In vitro inhibition of ADP stimulated platelet aggregation in human whole blood; format: functional
Summary of the method: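 Human whole blood from aspirin/NSAID-free fasted donors, read by impedance aggregometry 5 min after adding ADP or collagen. Aggregation expressed as % of control (2-6 replicates), plotted against log drug concentration; IC50 obtained by extrapolation.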

Canis familiaris [13] = experiment: Hemodynamic activity in anesthetized dog as percent change in blood pressure from baseline (123 mmHg) at 0.03 mg/kg administered intravenously; format: functional, Canis lupus familiaris; settings: route intravenous; summary of the method: as §1
Canis familiaris [14] = experiment: Hemodynamic activity in anesthetized dog as percent change in left ventricular myocardial activity from baseline (2271 mmHg/s) at 0.001 mg/kg administered intravenously; format: functional, Canis lupus familiaris, Heart left ventricle; settings: route intravenous; summary of the method: as §1
Canis familiaris [15] = experiment: Hemodynamic activity in anesthetized dog as percent change in left ventricular myocardial activity from baseline (2271 mmHg/s) at 0.03 mg/kg administered intravenously; format: functional, Canis lupus familiaris, Heart left ventricle; settings: route intravenous; summary of the method: as §1
Canis familiaris [16] = experiment: Weight of thrombus after 60 min of 3 ug/kg/min; format: functional, Canis lupus familiaris
Summary of the method: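 Anesthetized adult dogs were given sodium pentobarbital (32 mg/kg iv), intubated and artificially respired, then allowed 30 min to stabilize after surgery. Circumflex coronary thrombosis was induced by delivering 50 μA through an intraluminal silver-coated copper electrode, which denuded the endothelium. Continuous drug or saline infusion began 15 min before current onset and ran throughout, with one treatment per animal. After 60 min of stimulation the thrombus was dissected and weighed.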

Canis familiaris [17] = experiment: as §2; format: functional, Canis lupus familiaris, Heart left ventricle; remark: listed apart in the source
Canis familiaris [18] = experiment: Hemodynamic activity in anesthetized dog as percent change in fore limb resistance from baseline (2.77 mmHg/mL/min) at 0.3 mg/kg administered intravenously; format: functional, Canis lupus familiaris; settings: route intravenous; summary of the method: as §1
Canis familiaris [19] = experiment: Hemodynamic activity in anesthetized dog as percent change in heart rate from baseline (152 bpm) at 0.01 mg/kg administered intravenously; format: functional, Canis lupus familiaris; settings: route intravenous; summary of the method: as §1
Canis familiaris [20] = experiment: Cardiovascular activity in presence of beta-adrenoceptor blockade in dogs as percent change in forelimb vascular resistance from base line (5.23 mmHg/mL/min) at 0.01 mg/kg given 15 min after nadolol; format: functional, Canis lupus familiaris
Canis familiaris [21] = experiment: Hemodynamic activity in anesthetized dog as percent change in heart rate from baseline (152 bpm) at 0.1 mg/kg administered intravenously; format: functional, Canis lupus familiaris; settings: route intravenous; summary of the method: as §1
Canis familiaris [22] = experiment: Hemodynamic activity in anesthetized dog as percent change in blood pressure from baseline (123 mmHg) at 0.003 mg/kg administered intravenously; format: functional, Canis lupus familiaris; settings: route intravenous; summary of the method: as §1
Canis familiaris [23] = experiment: Cardiovascular activity in presence of beta-adrenoceptor blockade in dogs as percent change in left ventricular myocardial contractility from base line (2327 mmHg/s) at 0.01 mg/kg dose before nadolol administration
[24] = Inhibition of phosphodiesterase 3 from guinea pig cardiac tissue at 1*10e-7-1*10e-4 M; parameters: species or system Cavia porcellus; summary of the method: as §3
Canis familiaris [25] = experiment: Hemodynamic activity in anesthetized dog as percent change in fore limb resistance from baseline (2.77 mmHg/mL/min) at 0.01 mg/kg administered intravenously; format: functional, Canis lupus familiaris; settings: route intravenous; summary of the method: as §1
Canis familiaris [26] = experiment: Decrease in thrombus weight in anesthetized dog coronary artery; format: functional, Canis lupus familiaris
Summary of the method: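 Pentobarbital-anesthetized (32 mg/kg iv), ventilated dogs, allowed 30 min to stabilize. Continuous infusion of compound (1.0, 3.0 or 10.0 μg/kg/min) or saline began 15 min before 50 μA current was applied to an intraluminal electrode in the circumflex coronary artery. After 60 min of stimulation the animals were euthanized and the thrombus dissected and weighed. One treatment per animal.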

[27] = Partition coefficient (logP); format: physicochemical; settings: octanol/water
Homo sapiens [28] = species: Homo sapiens; experiment: In vitro inhibition of ADP stimulated platelet aggregation in human thrombocyte enriched plasma; format: functional
Summary of the method: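 Human platelet-rich plasma from aspirin/NSAID-free donors, adjusted to 250 000 platelets/μL with platelet-poor plasma. Drug in DMSO/saline (1% DMSO final) was added before ADP or collagen, with doses set by titration. Read-out was aggregation extent (ADP, curve height) or rate (collagen, major slope) as % of saline control.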

Canis familiaris [29] = experiment: Hemodynamic activity in anesthetized dog as percent change in fore limb resistance from baseline (2.77 mmHg/mL/min) at 0.001 mg/kg administered intravenously; format: functional, Canis lupus familiaris; settings: route intravenous; summary of the method: as §1
Canis familiaris [30] = experiment: Hemodynamic activity in anesthetized dog as percent change in heart rate from baseline (152 bpm) at 0.3 mg/kg administered intravenously; format: functional, Canis lupus familiaris; settings: route intravenous; summary of the method: as §1
Canis familiaris [31] = experiment: Cardiovascular activity in presence of beta-adrenoceptor blockade in dogs as percent change in heart rate from base line (136 bpm) at 0.01 mg/kg; format: functional, Canis lupus familiaris

Q: With `CC1CC(=O)NN=C1/C=C/c1ccc(-n2ccnc2)cc1.Cl` (configuration not stated) as the compound, how does the Change (Canis familiaris [1]) read?
A: -13%

Q: What about the Change (Canis familiaris [2]) of the same compound?
A: 6%

Q: And the Increase (Canis familiaris [3])?
A: 19%

Q: And the IC50 (Phosphodiesterase 3)?
A: 77 nM

Q: What about the Change (Canis familiaris [4]) of the same compound?
A: -35%

Q: What about the Change (Canis familiaris [5]) of the same compound?
A: -15%

Q: What about the Ratio (Canis familiaris [6]) of the same compound?
A: 1.29

Q: What about the Change (Canis familiaris [7]) of the same compound?
A: -49%

Q: What about the Change (Canis familiaris [8]) of the same compound?
A: 5%

Q: What about the Change (Canis familiaris [9]) of the same compound?
A: 23%

Q: What about the Change (Canis familiaris [10]) of the same compound?
A: -19%

Q: What about the Change (Canis familiaris [11]) of the same compound?
A: 0.2%

Q: What about the IC50 (Homo sapiens [12]) of the same compound?
A: 90 nM

Q: And the Change (Canis familiaris [13])?
A: -24%

Q: And the Change (Canis familiaris [14])?
A: 2%

Q: And the Change (Canis familiaris [15])?
A: 117%

Q: And the Thrombus weight (Canis familiaris [16])?
A: 6.3 mg

Q: What about the Increase (Canis familiaris [17]) of the same compound?
A: 77% and 103%

Q: What about the Change (Canis familiaris [18]) of the same compound?
A: -54%

Q: What about the Change (Canis familiaris [19]) of the same compound?
A: 12%

Q: What about the Change (Canis familiaris [20]) of the same compound?
A: -13%

Q: What about the Change (Canis familiaris [21]) of the same compound?
A: 28%

Q: What about the Change (Canis familiaris [22]) of the same compound?
A: -5%

Q: What about the Change (Canis familiaris [23]) of the same compound?
A: 56%

Q: And the IC50 [24]?
A: 250 nM

Q: And the Change (Canis familiaris [25])?
A: -36%

Q: What about the Inhibition (Canis familiaris [26]) of the same compound?
A: 65% and 44%

Q: And the logP [27]?
A: 1.71

Q: And the IC50 (Homo sapiens [28])?
A: 300 nM

Q: And the Change (Canis familiaris [29])?
A: 0.3%

Q: And the Change (Canis familiaris [30])?
A: 33%

Q: What about the Change (Canis familiaris [31]) of the same compound?
A: 18%

— ChEMBL document CHEMBL1124387, “Cardiotonic agents. 9. Synthesis and biological evaluation of a series of (E)-4,5-dihydro-6-[2-[4-(1H-imidazol-1-yl)phenyl]ethenyl]-3 (2H)-pyridazinones: a novel class of compounds with positive inotropic, antithrombotic, and vasodilatory activities for the treatment of congestive heart failure” (J Med Chem, 1989)
